High-throughput results as filed in PubChem.
m5-HT2A agonist: agonists of mouse serotonin 5-HT2A receptor (HTR2A) | CHO-K1 mHTR2A beta-arrestin complementation, luminescence; percent of 30 µM serotonin response | AID 624169 | 360,000 tested, 0.66% active | activation, % at 7.6 µM;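 active = activation above a run cutoff, the mean activation of all tested compounds plus 3 SD, cut at about 14% in these data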;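 also: 0% = plate median of compound wells and 100% = 30 µM serotonin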
Target sequence (P35363 whole entry, looked up): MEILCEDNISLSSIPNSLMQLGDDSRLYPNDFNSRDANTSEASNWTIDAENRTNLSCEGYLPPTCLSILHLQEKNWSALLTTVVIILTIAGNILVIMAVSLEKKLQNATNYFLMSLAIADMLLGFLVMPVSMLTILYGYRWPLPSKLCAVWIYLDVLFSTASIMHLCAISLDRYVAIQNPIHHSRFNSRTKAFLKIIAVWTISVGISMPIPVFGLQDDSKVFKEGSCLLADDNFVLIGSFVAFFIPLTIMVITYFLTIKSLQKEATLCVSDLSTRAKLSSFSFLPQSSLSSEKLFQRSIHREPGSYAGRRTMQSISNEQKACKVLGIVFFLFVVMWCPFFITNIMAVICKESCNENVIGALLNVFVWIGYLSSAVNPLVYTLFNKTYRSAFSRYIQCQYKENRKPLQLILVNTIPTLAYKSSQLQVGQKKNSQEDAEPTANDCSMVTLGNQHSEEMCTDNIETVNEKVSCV
EBI2 antag: antagonists of human EBI2 receptor; EBI2 beta-arrestin recruitment, luminescence, 7a,25-OHC stimulated; 360,000 tested, 0.81% active; P32249; inhibition, % at 5 µM; in the data active = inhibition above about 38%;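 also: enzyme fragment complementation signal reports receptor beta-arrestin coupling in cells; 0% = agonist plus DMSO wells and 100% = wells without agonist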
Target sequence (P32249 whole entry, looked up, the tested form may be a part): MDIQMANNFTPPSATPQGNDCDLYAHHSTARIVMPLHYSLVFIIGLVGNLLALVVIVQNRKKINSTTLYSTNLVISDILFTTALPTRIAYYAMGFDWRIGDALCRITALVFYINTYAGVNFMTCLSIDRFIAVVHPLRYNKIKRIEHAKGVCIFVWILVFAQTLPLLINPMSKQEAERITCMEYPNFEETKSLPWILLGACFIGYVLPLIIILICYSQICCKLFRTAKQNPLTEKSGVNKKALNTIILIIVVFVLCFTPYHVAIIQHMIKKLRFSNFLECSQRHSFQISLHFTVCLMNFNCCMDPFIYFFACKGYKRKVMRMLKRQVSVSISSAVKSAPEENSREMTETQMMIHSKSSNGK
APJ agonist: activates the human apelin receptor APJ. CHO-K1 APJ PathHunter beta-arrestin, luminescence; 0% DMSO wells, 100% apelin. AID 2520. 330,000 tested, 0.11% active. P35414. activation, % at 20 µM;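 active = activation more than six SD over the plate average, tested at 20 µM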;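 also: 0% = DMSO alone and 100% = apelin-13 at 10 nM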
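Test system – PathHunter CHO-K1 APJ (AGTRL-1) beta-arrestin reporter cells · Input – 1000 cells/well · Compound – single test compound dose, 20 µM final, 1% DMSO · Times – compound stimulation 90 min at 25 °C, detection 60 min · Technique – beta-gal luminescence · Read-out basis – APJ–arrestin association signal · Control set – negative DMSO alone, positive Apelin-13 at 10 nM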
APJ antagonist: APJ receptor antagonism; P35414; inhibition, % at 20 µM; CHO-K1 APJ beta-arrestin complementation, luminescence; 330,000 tested, 0.32% active;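 active = inhibition above about 40% at 20 µM, limit read from the data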;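 also: cells challenged with 10 nM apelin-13 agonist together with compound; plate controls were apelin-13 plus DMSO wells for no effect and DMSO wells lacking apelin-13 for full effect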
CCR6 antag: CCR6 (human) receptor antagonism; CHO-K1 CCR6 PathHunter beta-arrestin, luminescence, CCL20-stimulated; 340,000 tested, 0.49% active; inhibition, % at 20 µM; P51684;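 active = compounds whose inhibition of the agonist-driven luminescence signal at 20 µM reaches about 50%, limit read from the data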;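 also: cells stimulated with CCL20 at 14 nM final; plate controls were DMSO with CCL20 for no effect and DMSO without agonist for full effect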
CXCR6 block: CXCR6 (human) receptor inhibition. O00574. CHO-K1 PathHunter CXCR6 beta-arrestin, luminescence. inhibition, % at 20 µM. 360,000 tested, 0.36% active. AID 602244; in the data active = inhibition above about 34%, passing the limit was not always enough;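 also: antagonist mode with CXCL16 agonist at 10 nM final; 0% = 10 nM CXCL16 with DMSO and 100% = unstimulated wells without agonist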
EBI2 antag conf: EBI2 (human) antagonism, single concentration confirmation | shares compounds with EBI2 antag | EBI2 beta-arrestin luminescence, 7a,25-OHC antagonism | inhibition, % at 5 µM | 2,400 tested, 29% active | AID 651997;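 active = inhibition of at least 50%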
EBI2 ag: activates EBI2, counter-screen for EBI2 antagonists; shares compounds with EBI2 antag; activation, % at 5 µM; EBI2-expressing cells, agonist mode, luminescence, 60 min; 0% vehicle, 100% 7α,25-dihydroxycholesterol control; 2,400 tested, under 10 active;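 active = activation of at least 50%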
bGal counter: inhibits E. coli beta-galactosidase, counter-screen for EBI2 antagonists; shares compounds with EBI2 antag; purified beta-galactosidase, luminescent Galacton Star, 15 min; inhibition, % at 5 µM; 2,400 tested, 1% active; AID 652176;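 active = replicate-average signal at least 3 plate SD below neutral wells, shown as high inhibition, flagging enzyme-inhibiting false positives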;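 also: 0% = DMSO wells with enzyme and 100% = wells lacking enzyme; higher means stronger loss of beta-gal luminescence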
Starred values were filed as active, the others as inactive; . = no result given. A selection: hits, their analogues and other compounds. The true share with any hit is near 2.1%.

SMILES | m5-HT2A agonist | EBI2 antag | APJ agonist | APJ antagonist | CCR6 antag | CXCR6 block | EBI2 antag conf | EBI2 ag | bGal counter
Cc1c(Cl)cnc(NC(=O)COC(=O)CNC(=O)c2ccccc2)c1Cl | 7.5 | -0.3 | -1.3 | -3.8 | 5.3 | 0.8 | . | . | .
O=S(=O)(c1cccs1)N1CCN(CCOc2ccc(Cl)cc2)CC1 | -6.4 | 63.5* | -3.6 | -1.2 | 12.4 | -7.4 | 45.4 | 1.4 | 4.6
O=C(COc1ccc(Br)cc1)c1ccc2c(c1)CCCC2 | -0.1 | 75.2* | 3.5 | -8.0 | 30.6 | -3.3 | 35.5 | 1.7 | 2.5
Cc1ccc(/C=C/C(=O)NCc2cccs2)cc1 | 0.5 | 53.3* | 2.0 | -2.5 | 11.9 | -4.2 | 44.0 | 1.5 | 1.2
COc1ccc(CN2CCNC(=O)C2CC(=O)N2CCCN(C(C)=O)CC2)cc1OC (centres undefined) | 3.1 | -0.5 | 1.6 | 8.9 | 4.3 | 0.7 | . | . | .
CC(=O)c1nn(-c2ccc(Cl)cc2)cc1C(=O)c1ccccc1 | -4.2 | 45.9* | -3.6 | 4.5 | -3.6 | -11.1 | 25.6 | 0.2 | -13.8
CCOc1ccc(S(=O)(=O)N2CCN(C(=O)COc3ccc(Br)cc3)CC2)cc1 | 0.9 | 87.5* | -0.5 | -16.9 | 21.9 | -1.5 | 80.5* | 1.2 | 2.0
O=C(CCN1CCN(C(=O)c2ccco2)CC1)Nc1ccc(F)cc1 | -1.8 | 1.7 | -2.4 | 8.3 | -9.8 | -6.0 | . | . | .
O=c1[nH]c2ccc(S(=O)(=O)N3CCN(Cc4ccccc4)CC3)cc2[nH]c1=O | -1.1 | -6.8 | 1.6 | -0.1 | 9.2 | -5.4 | . | . | .
Cc1cccc(Oc2ncc(-c3ccc(Cl)cc3)cn2)c1C | -4.3 | 51.9* | 1.3 | 12.2 | 6.8 | 1.3 | 27.2 | 0.1 | 2.3
O=C(NCc1ccccc1)c1ccc(Oc2ccc(C(=O)NCc3ccccc3)cc2)cc1 | -0.8 | 46.8* | -2.6 | -7.4 | -7.4 | -2.0 | 21.0 | 1.3 | 8.2
Clc1cccc(Nc2nc(-c3cccnc3)cs2)c1 | -5.7 | 48.3* | -0.2 | 0.2 | -7.0 | -1.0 | 53.0* | -0.4 | 7.3
O=C(/C=C/c1cccs1)N1CCC2(CC1)Oc1ccc(Cl)cc1C(=O)C21CC(c2cccnc2)=NO1 (centres undefined) | 3.9 | 66.3* | 12.9 | -0.3 | 19.2 | 3.6 | 17.6 | -1.2 | -12.3
COc1ccc(NC(=S)NCCc2c[nH]c3ccc(OC)cc23)c(OC)c1 | 0.2 | 1.7 | -0.8 | 23.7 | 8.4 | 5.6 | . | . | .
CC1(C(=O)OCC(=O)Nc2ccc(C(N)=O)cc2)CC1(Cl)Cl (centres undefined) | 2.4 | 11.5 | -0.8 | 16.4 | 0.1 | -3.6 | . | . | .
CCOC(=O)C1CCCN(C2=NC(=O)/C(=C/c3ccc(O)c(OCC)c3)S2)C1 (centres undefined) | -4.0 | 1.8 | -1.6 | 15.9 | 13.3 | 12.1 | . | . | .
COC(=O)c1ccc(N2CCC(c3cc(-c4ccc(OC)cc4)n[nH]3)CC2)c([N+](=O)[O-])c1 | 1.2 | 49.5* | -2.9 | 4.9 | 25.8 | 10.3 | 6.2 | -0.2 | 6.0
COc1ccc(C2=CC(=O)C[C@H](c3ccc(Cl)cc3)C2)cn1 | -4.6 | 49.6* | -2.1 | 10.7 | 15.4 | 1.9 | 40.1 | -0.4 | -12.7
CCOC(=O)N1CCN(C(=O)c2cc3ccccc3o2)CC1 | 6.1 | 64.1* | -2.6 | 18.4 | -16.7 | -7.2 | 20.9 | 0.4 | 4.2
CCN1CCN(C(=O)/C=C/c2ccc([N+](=O)[O-])cc2)CC1 | -0.1 | 73.9* | 1.2 | -15.3 | -5.7 | -9.5 | 37.8 | 1.8 | 3.9
O=[N+]([O-])c1ccc(Cl)c(CN2CCN(c3ncccn3)CC2)c1 | 5.5 | -0.9 | -1.5 | 15.0 | 7.5 | -1.2 | . | . | .
Cc1ccc2c(c1)[C@H]1[C@H](CO2)[C@H](c2ccccc2)[C@]2(C)C(=O)N(Cc3ccc(Cl)cc3)CC(=O)N12 | 4.2 | 47.8* | -2.6 | -2.4 | 13.7 | 8.2 | 30.8 | -1.3 | -9.2
O=C(COc1ccc2ccccc2c1Br)N1CCN(c2ccccn2)CC1 | 2.2 | 52.0* | -3.3 | -3.8 | -5.9 | -1.5 | 7.2 | 1.2 | 3.6
CC(C)=CCN1CCN(Cc2c(C)nn(C)c2Cl)CC1CCO (centres undefined) | 0.9 | -0.1 | -1.1 | 17.5 | 5.1 | 3.7 | . | . | .
CCc1ccc(/C=C/C(=O)c2ccc(N3CCOCC3)cc2)cc1 | -4.0 | 83.1* | -0.6 | 14.8 | 14.0 | -3.1 | 52.9* | 0.4 | 3.2
SMILES | m5-HT2A agonist | EBI2 antag | APJ agonist | APJ antagonist | CCR6 antag | CXCR6 block | EBI2 antag conf | EBI2 ag | bGal counter
Cc1ccc(Oc2ncc(-c3ccc(Cl)cc3)cn2)cc1 | 1.6 | 90.0* | 1.1 | -12.6 | 5.3 | -10.0 | 58.2* | -0.6 | -8.6
Cc1ccc(CNC(=O)C2CCN(S(=O)(=O)c3ccc4c(c3)OCCCO4)CC2)cc1 | -2.5 | 78.8* | -0.6 | 5.8 | 9.1 | 2.8 | 66.9* | 1.8 | 8.3
CCOc1ccc(N=CNc2ccc(OCC)cc2)cc1 | 0.9 | 56.0* | 0.1 | 3.2 | 23.2 | -14.1 | 48.1 | 0.2 | 4.5
Cc1ccc(/C=C/C(=O)N2CCC(Cc3ccccc3)CC2)cc1 | -4.5 | 95.7* | -0.1 | -2.6 | -4.4 | 0.8 | 85.5* | 1.6 | 6.7
O=C(NCc1ccc(F)cc1)C1CCCN(C(=O)Nc2ccccc2)C1 (centres undefined) | -0.5 | 50.3* | 0.9 | -1.8 | -6.5 | -2.0 | 18.5 | 0.4 | 5.6
CC(C)(C)NC(=O)NC(=O)CN1CCN(S(=O)(=O)/C=C/c2ccccc2)CC1 | -6.3 | 6.8 | -0.3 | 2.9 | 6.9 | -2.1 | . | . | .
O=C1CC(c2ccco2)CC(O)=C1C=Nc1ccccc1-c1ccccc1 (centres undefined) | -0.6 | 11.4 | -2.6 | 9.8 | 15.9 | 4.8 | . | . | .
O=C(c1cc2cc(Cl)ccc2[nH]1)N1CCN(C(=O)c2ccco2)CC1 | 1.3 | 72.7* | 4.0 | -10.0 | -8.7 | -4.9 | 48.7 | -1.4 | -7.4
Clc1ccc(/C=C/c2nc3ccccc3[nH]2)cc1 | -3.6 | 23.9 | 0.4 | -15.1 | -11.4 | -8.5 | . | . | .
CCOC(=O)c1sc(-c2ccccc2)cc1N | -3.7 | 22.2 | -1.3 | 11.9 | 14.3 | -4.1 | . | . | .
O=C(Cn1nnc(-c2ccccc2Cl)n1)N/N=C/c1ccc(-c2cccc(Cl)c2)o1 | 5.7 | 8.0 | 3.8 | -0.3 | -3.2 | 3.5 | . | . | .
CCOC(=O)C1(CC2CCCCO2)CCN(C(=O)Nc2ccc(SC)cc2)CC1 (centres undefined) | -6.2 | 40.4* | -3.6 | 7.7 | 13.8 | 2.9 | 18.8 | 0.7 | 2.2
O=C(c1ccc(-c2ccccc2)cc1)N1CCN(c2ccccc2)CC1 | -4.9 | 17.6 | -4.2 | 10.3 | 14.1 | -0.4 | . | . | .
Cc1ccc(/C=C/C(=O)N2CCN(c3ncccn3)CC2)o1 | -2.7 | 21.7 | -2.8 | 10.6 | 3.2 | 2.7 | . | . | .
